Data set [1] is described as follows: Hemolytic activity in sheep RBC at 200 uM incubated for 1 hr by UV spectrophotometry. The class given is ADME, cell-based, Ovis aries, Erythrocyte. Conditions: sheep red blood cells (erythrocytes), read-out: Activity. A digest of the protocol: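 Red blood cells exposed to compound at 200 μM, with percent cell lysis recorded.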
Data set [2] deals with Klebsiella pneumoniae. Kind of data set: Potentiation of colistin-induced antibacterial activity against Klebsiella pneumoniae 2210291 harbouring mcr-1 gene assessed as reduction in colistin MIC at 15 uM incubated for 16 hrs by broth microdilution method. It counts as functional, organism-based. A digest of the protocol:
(§1)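 For the dose-response, colistin MIC was measured against mcr-1 plasmid-bearing E. coli, K. pneumoniae and A. baumannii while the adjuvant concentration was lowered stepwise (30, 15 μM, down to 5 μM). The aim was to find where the MIC rose above the 2 μg/mL CLSI susceptibility breakpoint.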
Background: Broth dilution looks for growth in wells or tubes with falling amounts of substance.

Data set [3] concerns Acinetobacter baumannii. Kind of data set: Potentiation of colistin-induced antibacterial activity against Acinetobacter baumannii 4106 assessed as reduction in colistin MIC at 15 uM incubated for 16 hrs by broth microdilution method (reference value: 1024 ug/ml). The class given is functional. To be noted: Acinetobacter baumannii, 4106, 16 h.
For data set [4], the system named is Acinetobacter baumannii. Kind of data set: Potentiation of colistin-induced antibacterial activity against Acinetobacter baumannii 3941 assessed as reduction in colistin MIC at 15 uM incubated for 16 hrs by broth microdilution method (reference value: 512 ug/ml). It counts as functional. Conditions: Acinetobacter baumannii, 3941, 16 h.
Data set [5] deals with Klebsiella pneumoniae. Kind of data set: Potentiation of colistin-induced antibacterial activity against Klebsiella pneumoniae B9 assessed as reduction in colistin MIC at 5 uM incubated for 16 hrs by broth microdilution method (reference value: 512 ug/ml). Conditions: B9, 16 h. It counts as functional.
The subject of data set [6] is Acinetobacter baumannii. Briefly: Potentiation of colistin-induced antibacterial activity against Acinetobacter baumannii 3941 assessed as reduction in colistin MIC at 20 uM incubated for 16 hrs by broth microdilution method (reference value: 512 ug/ml). It counts as functional. To be noted: Acinetobacter baumannii, 3941, 16 h.
Data set [7] relates to Acinetobacter baumannii. Briefly: Potentiation of colistin-induced antibacterial activity against Acinetobacter baumannii 17978 harbouring mcr-1 gene assessed as reduction in colistin MIC at 15 uM incubated for 16 hrs by broth microdilution method. The class given is functional, organism-based. In outline: as §1
The subject of data set [8] is Klebsiella pneumoniae. Kind of data set: Potentiation of colistin-induced antibacterial activity against Klebsiella pneumoniae B9 assessed as reduction in colistin MIC at 20 uM incubated for 16 hrs by broth microdilution method (reference value: 512 ug/ml). It counts as functional. To be noted: B9, 16 h.
Data set [9] has as its system Acinetobacter baumannii. Briefly: Potentiation of colistin-induced antibacterial activity against Acinetobacter baumannii 4106 assessed as reduction in colistin MIC at 7.5 uM incubated for 16 hrs by broth microdilution method (reference value: 1024 ug/ml). It counts as functional. To be noted: Acinetobacter baumannii, 4106, 16 h. In outline:
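Colistin MIC was measured against chromosomally colistin-resistant strains (K. pneumoniae B9, C3; A. baumannii 4106, among four strains) with adjuvant at fixed levels from 20 μM down to 7.5 μM. Fold reduction was reported against colistin alone, with the CLSI breakpoint taken as ≤2 μg/mL.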

In data set [10] the test system is Klebsiella pneumoniae. Briefly: Potentiation of colistin-induced antibacterial activity against Klebsiella pneumoniae 2210291 assessed as colistin MIC at 50 uM incubated for 16 hrs by broth microdilution method (reference value: 1 ug/ml). The class given is functional. Conditions: Klebsiella pneumoniae, 2210291, 16 h.
In data set [11] the test system is Klebsiella pneumoniae. Briefly: Potentiation of colistin-induced antibacterial activity against Klebsiella pneumoniae C3 assessed as reduction in colistin MIC at 15 uM incubated for 16 hrs by broth microdilution method (reference value: 512 ug/ml). It counts as functional. To be noted: C3, 16 h.
For data set [12], the system named is Klebsiella pneumoniae. Kind of data set: Potentiation of colistin-induced antibacterial activity against Klebsiella pneumoniae B9 assessed as reduction in colistin MIC at 7.5 uM incubated for 16 hrs by broth microdilution method (reference value: 512 ug/ml). Conditions: B9, 16 h. It counts as functional.

Molecules are shown by their SMILES. Active and inactive are the calls of the source. No cut-off for these calls is given here. A value given as a limit tells only on which side of the number the result lay.

The MIC is the lowest concentration found to suppress growth. `O=C(NCCc1c[nH]c2ccc(Br)cc12)Nc1cc(Cl)c(Br)c(Cl)c1`: the hemolysis at 1 h, 200 µM in data set [1] was under 2.5%. The result in the data set on Klebsiella pneumoniae [2] and with Acinetobacter baumannii [7] was Active. Moreover, the MIC in the data set with Acinetobacter baumannii [3] was at most 0.5 µg/mL; with Acinetobacter baumannii [4], 4 µg/mL; with Klebsiella pneumoniae [5], 0.5 µg/mL; with Acinetobacter baumannii [6], 2 µg/mL; in the data set on Klebsiella pneumoniae [8], at most 0.25 µg/mL; in the data set with Acinetobacter baumannii [9] it was 1 µg/mL. The MIC in the data set with Klebsiella pneumoniae [10] was 0.5 µg/mL; in the data set with Klebsiella pneumoniae [11], 0.5 µg/mL; in the data set on Klebsiella pneumoniae [12], at most 0.25 µg/mL.

Source of the values: ChEMBL document CHEMBL4304756, “Second-Generation Tryptamine Derivatives Potently Sensitize Colistin Resistant Bacteria to Colistin” (ACS Med Chem Lett, 2019).
